Measurements published in ChEMBL document CHEMBL1212730, “Augmented photoswitching modulates immune signaling” (Nat Chem Biol, 2009).
Calls of active or inactive are those of the source. The rule behind the calls is not given here.

How the values were obtained:
[1] = target: T1, Protein phosphatase 3 catalytic subunit alpha (Homo sapiens, UniProt Q08209); assay: Inhibition of calcineurin-mediated NFAT activation in human Jurkat cells by luciferase reporter gene assay; assay type: cell-based
Summary of the method: (§1)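 Cells were pretreated with non-irradiated compound, then either kept dark or irradiated at 740 nm for 1 h before PMA/ionomycin stimulation. Luciferase was read in lysed cells. Data are means ± s.d.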

[2] = target: T1, Protein phosphatase 3 catalytic subunit alpha; assay: Inhibition of calcineurin-mediated NFAT activation in human Jurkat cells measured after 45 min of irradiation with 740 nm light by luciferase reporter gene assay; assay type: cell-based
[3] = target: T1, Protein phosphatase 3 catalytic subunit alpha; assay: Inhibition of calcineurin-mediated streptavidin-coupled NFAT activation in human Jurkat cells by luciferase reporter gene assay; assay type: cell-based; summary of the method: as §1
PBMC [4] = assay: Immunosuppressive activity in human PBMC assessed as decrease in PMA/ionomycin-induced IL-2 production measured at 4 hrs interval post irradiation of 45 mins with 740 nm light by flow cytometry; assay type: functional, cell-based
[5] = target: T1, Protein phosphatase 3 catalytic subunit alpha; assay: Inhibition of calcineurin-mediated streptavidin-coupled NFAT activation in human Jurkat cells measured after 45 min of irradiation with 740 nm light by luciferase reporter gene assay; assay type: cell-based
PBMC [6] = assay: Immunosuppressive activity in human PBMC assessed as decrease in PMA/ionomycin-induced IL-2 production measured at 4 hrs interval by flow cytometry; assay type: functional, cell-based
PBMC [7] = assay: Immunosuppressive activity in streptavidin-stimulated human PBMC assessed as decrease in PMA/ionomycin-induced IL-2 production measured at 4 hrs interval by flow cytometry; assay type: functional, cell-based
PBMC [8] = assay: Immunosuppressive activity in streptavidin-stimulated human PBMC assessed as decrease in PMA/ionomycin-induced IL-2 production measured at 4 hrs interval post irradiation of 45 mins with 740 nm light by flow cytometry; assay type: functional, cell-based
[9] = target: T2, Peptidyl-prolyl cis-trans isomerase A (Homo sapiens, UniProt P62937); assay: Inhibition of PPIase activity of cyclophilin 18 by protease coupled assay
Target sequence in this assay (P62937 whole entry): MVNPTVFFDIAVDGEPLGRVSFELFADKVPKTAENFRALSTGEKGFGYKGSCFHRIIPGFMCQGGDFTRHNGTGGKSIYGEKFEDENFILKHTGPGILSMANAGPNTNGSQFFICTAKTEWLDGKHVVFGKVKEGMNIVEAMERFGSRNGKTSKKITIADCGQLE

[10] = target: T2, Peptidyl-prolyl cis-trans isomerase A; settings: 200 nM
Target sequence in this assay (P62937 whole entry, looked up): as the sequence (P62937 whole entry) above

[11] = target: T2, Peptidyl-prolyl cis-trans isomerase A; assay: Binding affinity to cyclophilin 18 assessed as reduction in calcineurin activity by protease coupled assay
Summary of the method: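 Cyp18 PPIase activity measured by a chymotrypsin-coupled protease assay with Suc-Ala-Phe-Pro-Phe-NH-Np as substrate at 7 °C. Cyp18 was 2.5 nM. Compound was tested non-irradiated, irradiated at 740 nm for 45 min, or irradiated and then kept dark overnight, with DMSO as control. Data are means ± s.d.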
Target sequence in this assay (P62937 whole entry): as above

[12] = target: T2, Peptidyl-prolyl cis-trans isomerase A; settings: Blood, 50 to 200 nM
Target sequence in this assay (P62937 whole entry, looked up): as the sequence (P62937 whole entry) above

[13] = target: T2, Peptidyl-prolyl cis-trans isomerase A; settings: Blood, Lysate, 50 to 200 nM
Target sequence in this assay (P62937 whole entry, looked up): as the sequence (P62937 whole entry) above

[14] = target: T2, Peptidyl-prolyl cis-trans isomerase A; settings: 10 uM
Target sequence in this assay (P62937 whole entry, looked up): as the sequence (P62937 whole entry) above

[15] = target: T2, Peptidyl-prolyl cis-trans isomerase A; settings: Blood, 50 to 200 nM; remark: listed apart in the source
Target sequence in this assay (P62937 whole entry, looked up): as the sequence (P62937 whole entry) above

[16] = target: T2, Peptidyl-prolyl cis-trans isomerase A; assay: Binding affinity to cyclophilin 18 assessed as reduction in [33P]phosphatase activity of calcineurin by protease coupled assay
Summary of the method: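 Calcineurin phosphatase activity measured at 30 °C with 33P-labeled phosphocasein. CaN was 3.5 nM, with Cyp18 at the desired concentrations and 10 µM compound, either irradiated at 740 nm for 45 min or non-irradiated, with or without streptavidin. The inhibitor concentration refers to the Cyp18–compound complex. Data are means ± s.d.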
Target sequence in this assay (P62937 whole entry): as above

[17] = target: T2, Peptidyl-prolyl cis-trans isomerase A; assay: Binding affinity to cyclophilin 18 by protease coupled assay
Target sequence in this assay (P62937 whole entry): as above

[18] = target: T2, Peptidyl-prolyl cis-trans isomerase A; assay: Binding affinity to streptavidin-coupled biotin-labeled cyclophilin 18 assessed as reduction in [33P] phosphatase activity of calcineurin by protease coupled assay
Target sequence in this assay (P62937 whole entry): as above

C/C=C/C[C@@H](C)[C@@H](O)[C@H]1C(=O)N[C@@H](CC)C(=O)N(C)CC(=O)N(C)[C@@H](CC(C)C)C(=O)N[C@@H](C(C)C)C(=O)N(C)[C@@H](CC(C)C)C(=O)N[C@@H](C)C(=O)N[C@H](COCC(=O)Nc2ccc(N=Nc3ccccc3)cc2)C(=O)N(C)[C@@H](CC(C)C)C(=O)N(C)[C@@H](CC(C)C)C(=O)N(C)[C@@H](C(C)C)C(=O)N1C
IC50 [1]: 75 nM
IC50 [2]: 49 nM

C/C=C/C[C@@H](C)[C@@H](O)[C@H]1C(=O)N[C@@H](CC)C(=O)N(C)CC(=O)N(C)[C@@H](CC(C)C)C(=O)N[C@@H](C(C)C)C(=O)N(C)[C@@H](CC(C)C)C(=O)N[C@@H](C)C(=O)N[C@H](COCC(=O)Nc2ccc(N=Nc3ccc(NC(=O)CCCC[C@@H]4SC[C@@H]5NC(=O)N[C@@H]54)cc3)cc2)C(=O)N(C)[C@@H](CC(C)C)C(=O)N(C)[C@@H](CC(C)C)C(=O)N(C)[C@@H](C(C)C)C(=O)N1C
IC50 [3]: 16.4 µM
Activity (PBMC [4]): Active
IC50 [5]: 1400 nM
Activity (PBMC [6]): Active
Activity (PBMC [7]): inactive
IC50 [1]: 135 nM
IC50 [2]: 89 nM
Activity (PBMC [8]): Active

C/C=C/C[C@@H](C)[C@@H](O)[C@H]1C(=O)N[C@@H](CC)C(=O)N(C)CC(=O)N(C)[C@@H](CC(C)C)C(=O)N[C@@H](C(C)C)C(=O)N(C)[C@@H](CC(C)C)C(=O)N[C@@H](C)C(=O)N[C@H](COCC(=O)Nc2ccc(/N=N\c3ccc(NC(=O)COC[C@H]4NC(=O)[C@H](C)NC(=O)[C@H](CC(C)C)N(C)C(=O)[C@H](C(C)C)NC(=O)[C@H](CC(C)C)N(C)C(=O)CN(C)C(=O)[C@H](CC)NC(=O)[C@H]([C@H](O)[C@H](C)C/C=C/C)N(C)C(=O)[C@H](C(C)C)N(C)C(=O)[C@H](CC(C)C)N(C)C(=O)[C@H](CC(C)C)N(C)C4=O)cc3)cc2)C(=O)N(C)[C@@H](CC(C)C)C(=O)N(C)[C@@H](CC(C)C)C(=O)N(C)[C@@H](C(C)C)C(=O)N1C
IC50 [9]: 30 nM
inhibition [10]: Active
IC50 [11]: 266 nM

C/C=C/C[C@@H](C)[C@@H](O)[C@H]1C(=O)N[C@@H](CC)C(=O)N(C)CC(=O)N(C)[C@@H](CC(C)C)C(=O)N[C@@H](C(C)C)C(=O)N(C)[C@@H](CC(C)C)C(=O)N[C@@H](C)C(=O)N[C@H](COCC(=O)Nc2ccc(/N=N/c3ccc(NC(=O)CCCC[C@@H]4SC[C@@H]5NC(=O)N[C@@H]54)cc3)cc2)C(=O)N(C)[C@@H](CC(C)C)C(=O)N(C)[C@@H](CC(C)C)C(=O)N(C)[C@@H](C(C)C)C(=O)N1C
inhibition [12]: Active
inhibition [13]: Active
inhibition [14]: 30%
inhibition [15]: Active

C/C=C/C[C@@H](C)[C@@H](O)[C@H]1C(=O)N[C@@H](CC)C(=O)N(C)CC(=O)N(C)[C@@H](CC(C)C)C(=O)N[C@@H](C(C)C)C(=O)N(C)[C@@H](CC(C)C)C(=O)N[C@@H](C)C(=O)N[C@H](COCC(=O)Nc2ccc(/N=N\c3ccc(NC(=O)CCCC[C@@H]4SC[C@@H]5NC(=O)N[C@@H]54)cc3)cc2)C(=O)N(C)[C@@H](CC(C)C)C(=O)N(C)[C@@H](CC(C)C)C(=O)N(C)[C@@H](C(C)C)C(=O)N1C
inhibition [12]: Active
inhibition [15]: Active
IC50 [16]: 950 nM

C/C=C/C[C@@H](C)[C@@H](O)[C@H]1C(=O)N[C@@H](CC)C(=O)N(C)CC(=O)N(C)[C@@H](CC(C)C)C(=O)N[C@@H](C(C)C)C(=O)N(C)[C@@H](CC(C)C)C(=O)N[C@@H](C)C(=O)N[C@H](COCC(=O)Nc2ccc(/N=N/c3ccc(NC(=O)COC[C@H]4NC(=O)[C@H](C)NC(=O)[C@H](CC(C)C)N(C)C(=O)[C@H](C(C)C)NC(=O)[C@H](CC(C)C)N(C)C(=O)CN(C)C(=O)[C@H](CC)NC(=O)[C@H]([C@H](O)[C@H](C)C/C=C/C)N(C)C(=O)[C@H](C(C)C)N(C)C(=O)[C@H](CC(C)C)N(C)C(=O)[C@H](CC(C)C)N(C)C4=O)cc3)cc2)C(=O)N(C)[C@@H](CC(C)C)C(=O)N(C)[C@@H](CC(C)C)C(=O)N(C)[C@@H](C(C)C)C(=O)N1C
IC50 [9]: 206 nM
inhibition [14]: 30%
IC50 [1]: 358 nM
IC50 [2]: 140 nM
IC50 [11]: 487 nM

C/C=C/C[C@@H](C)[C@@H](O)[C@H]1C(=O)N[C@@H](CC)C(=O)N(C)CC(=O)N(C)[C@@H](CC(C)C)C(=O)N[C@@H](C(C)C)C(=O)N(C)[C@@H](CC(C)C)C(=O)N[C@@H](C)C(=O)N[C@H](COCC(=O)Nc2ccc(/N=N\c3ccccc3)cc2)C(=O)N(C)[C@@H](CC(C)C)C(=O)N(C)[C@@H](CC(C)C)C(=O)N(C)[C@@H](C(C)C)C(=O)N1C
IC50 [9]: 2.79 nM
IC50 [17]: 147 nM

C/C=C/C[C@@H](C)[C@@H](O)[C@H]1C(=O)N[C@@H](CC)C(=O)N(C)CC(=O)N(C)[C@@H](CC(C)C)C(=O)N[C@@H](C(C)C)C(=O)N(C)[C@@H](CC(C)C)C(=O)N[C@@H](C)C(=O)N[C@H](COCC(=O)Nc2ccc(/N=N/c3ccccc3)cc2)C(=O)N(C)[C@@H](CC(C)C)C(=O)N(C)[C@@H](CC(C)C)C(=O)N(C)[C@@H](C(C)C)C(=O)N1C
IC50 [9]: 4.75 nM
IC50 [18]: 227 nM
